These results are taken from ChEMBL document CHEMBL1155605, “Effect of lichen metabolites on thylakoid electron transport and photophosphorylation in isolated spinach chloroplasts” (J Nat Prod, 2000).

Active and inactive are the calls of the source. The rule behind the calls is not given here.

Assay [1] has as its system Echinochloa crus-galli. The experiment in a line: Phytogrowth-inhibitory activity against Echinochloa crusgalli assessed as inhibition of seedling germination. The assay is classed as functional, organism-based.
Assay [2] has as its system Amaranthus hypochondriacus. The experiment in a line: Phytogrowth-inhibitory activity against Amaranthus hypochondriacus assessed as inhibition of seedling germination. The format is functional, organism-based.
The subject of assay [3] is Echinochloa crus-galli. The experiment in a line: Phytogrowth-inhibitory activity against Echinochloa crusgalli assessed as inhibition of seedling growth. The assay is classed as functional, organism-based. In short, it runs like this:
(§1)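 Petri-dish seed assay at 28 °C, run at 1, 10, 100 and 1000 µg/mL with 2,4-D as positive control. Data analysed by ANOVA (p<0.05). IC50 in molar units obtained by Probit analysis of percent radicle growth inhibition.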

For assay [4], the system named is Amaranthus hypochondriacus. As to the kind of experiment: Phytogrowth-inhibitory activity against Amaranthus hypochondriacus assessed as inhibition of seedling growth. The assay is classed as functional, organism-based. In short, it runs like this:
as §1

Assay [5] is described as follows: Inhibition of photosynthetic phosphorylation from water to methyl viologen in spinach leaves chloroplast. The assay is classed as functional, Spinacia oleracea. The following applies: read-out: I50. In short, it runs like this:
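ATP synthesis determined titrimetrically by pH change, with 0.05 mM MV as Hill acceptor in 100 mM sorbitol, 5 mM MgCl2, 10 mM KCl, 1 mM tricine pH 8.0. Compounds at 50–300 µM; DCMU at 0.01–10.0 µM as reference. I50 extrapolated from the percent-activity versus concentration plot.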

Assay [6] relates to Spinacia oleracea. The experiment in a line: Effect on uncoupled photosystem 2 of spinach leaves chloroplast assessed as inhibition of electron transport from water to 2,6-dichlorophenol indophenol at 100 uM relative to control. In short, it runs like this: (§2)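 Uncoupled PSII as DCPIP-supported O2 evolution, monitored polarographically with a Clark electrode. Spinach thylakoids in 100 mM sorbitol, 5 mM MgCl2, 10 mM KCl, 15 mM tricine pH 8.0 and 0.5 mM KCN. Ferricyanide 300 µM replaces MV; 1 µM DBMIB, 100 µM DCPIP and 6 mM NH4Cl added. Illumination 2 min through 1% CuSO4 filter. Activity relative to control.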

The nature of assay [7]: Inhibition of light-dependent proton uptake in spinach leaves chloroplast. The assay is classed as functional, Spinacia oleracea. The following applies: read-out: I50. A digest of the protocol:
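Light-driven proton uptake recorded as a pH rise from 8.0 to 8.1 with a combination microelectrode on an expanded-scale potentiometer. Medium: 100 mM sorbitol, 5 mM MgCl2, 10 mM KCl, 1 mM tricine pH 8.0, 0.05 mM MV. Compounds at 50–300 µM. I50 read from the plot of percent activity against concentration.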

The test system of assay [8] is Spinacia oleracea. The experiment in a line: Inhibition of photophosphorylation in spinach leaves chloroplast assessed as inhibition of noncyclic electron transport from water to methyl viologen in uncoupled condition. The assay is classed as functional. In short, it runs like this:
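Water→0.05 mM MV O2 uptake measured with a Clark electrode in basal medium (15 mM tricine pH 8.0, 0.5 mM KCN) plus 6 mM NH4Cl as uncoupler, with 2 min actinic illumination. Compounds at 50–300 µM. I50 from the percent-activity versus concentration plot.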

Assay [9] has as its system Spinacia oleracea. As to the kind of experiment: Effect on uncoupled photosystem 2 of spinach leaves chloroplast assessed as inhibition of electron transport from water to 2,6-dichlorophenol indophenol at 50 uM relative to control. In short, it runs like this:
as §2

Assay [10] relates to Spinacia oleracea. The experiment in a line: Effect on uncoupled photosystem 2 of spinach leaves chloroplast assessed as inhibition of electron transport from water to 2,6-dichlorophenol indophenol at 200 uM relative to control. In short, it runs like this:
as §2

For assay [11], the system named is Spinacia oleracea. The experiment in a line: Effect on uncoupled photosystem 2 of spinach leaves chloroplast assessed as inhibition of electron transport from water to 2,6-dichlorophenol indophenol at 250 uM relative to control. A digest of the protocol:
as §2

Assay [12] has as its system Spinacia oleracea. The experiment in a line: Effect on uncoupled photosystem 2 of spinach leaves chloroplast assessed as inhibition of electron transport from water to 2,6-dichlorophenol indophenol at 300 uM relative to control. In short, it runs like this:
as §2

Assay [13] concerns Spinacia oleracea. The experiment in a line: Effect on uncoupled photosystem 2 of spinach chloroplast assessed as inhibition of electron transport rate of water to silicomolybdate at 50 uM relative to control. A digest of the protocol: (§3)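 Intact thylakoids from market spinach leaves, stored dark 1 h at 0 °C. Uncoupled medium: 100 mM sorbitol, 5 mM MgCl2, 10 mM KCl, 15 mM tricine pH 8.0, 0.5 mM KCN, 300 µM ferricyanide, 1 µM DBMIB, 100 µM DCPIP, 6 mM NH4Cl, plus 200 µM SiMo and 10 µM DCMU. O2 evolution by Clark electrode under filtered actinic light for 2 min. Activity expressed relative to control.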

Assay [14] relates to Spinacia oleracea. As to the kind of experiment: Effect on uncoupled photosystem 2 of spinach chloroplast assessed as inhibition of electron transport rate of water to silicomolybdate at 100 uM relative to control. In short, it runs like this: as §3
The test system of assay [15] is Spinacia oleracea. The experiment in a line: Effect on uncoupled photosystem 2 of spinach chloroplast assessed as inhibition of electron transport rate of water to silicomolybdate at 150 uM relative to control. A digest of the protocol:
as §3

In assay [16] the test system is Spinacia oleracea. As to the kind of experiment: Effect on uncoupled photosystem 2 of spinach chloroplast assessed as inhibition of electron transport rate of water to silicomolybdate at 200 uM relative to control. In short, it runs like this:
as §3

In assay [17] the test system is Spinacia oleracea. The experiment in a line: Effect on uncoupled photosystem 2 of spinach chloroplast assessed as inhibition of electron transport rate of water to silicomolybdate at 250 uM relative to control. In short, it runs like this: as §3
The test system of assay [18] is Spinacia oleracea. The experiment in a line: Effect on uncoupled photosystem 2 of spinach chloroplast assessed as inhibition of electron transport rate of water to silicomolybdate at 300 uM relative to control. A digest of the protocol:
as §3

The subject of assay [19] is Spinacia oleracea. The experiment in a line: Effect on uncoupled photosystem 2 of spinach leaves chloroplast assessed as inhibition of electron transport from diphenylcarbazide to 2,6-dichlorophenol indophenol at 50 uM relative to control. In short, it runs like this: (§4)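 Tris-treated (0.8 M, pH 8.0) spinach thylakoids in uncoupled medium with 200 µM DPC, 100 µM DCPIP, 1 µM DBMIB and 6 mM NH4Cl. DCPIP reduction followed spectrophotometrically. Activity expressed relative to control.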

Assay [20] concerns Spinacia oleracea. The experiment in a line: Effect on uncoupled photosystem 2 of spinach leaves chloroplast assessed as inhibition of electron transport from diphenylcarbazide to 2,6-dichlorophenol indophenol at 100 uM relative to control. In short, it runs like this: as §4
In assay [21] the test system is Spinacia oleracea. The experiment in a line: Effect on uncoupled photosystem 2 of spinach leaves chloroplast assessed as inhibition of electron transport from diphenylcarbazide to 2,6-dichlorophenol indophenol at 150 uM relative to control. A digest of the protocol: as §4
Assay [22] deals with Spinacia oleracea. As to the kind of experiment: Effect on uncoupled photosystem 2 of spinach leaves chloroplast assessed as inhibition of electron transport from diphenylcarbazide to 2,6-dichlorophenol indophenol at 200 uM relative to control. In short, it runs like this: as §4
Assay [23] concerns Spinacia oleracea. The experiment in a line: Effect on uncoupled photosystem 2 of spinach leaves chloroplast assessed as inhibition of electron transport from diphenylcarbazide to 2,6-dichlorophenol indophenol at 250 uM relative to control. In short, it runs like this:
as §4

The test system of assay [24] is Spinacia oleracea. The experiment in a line: Effect on uncoupled photosystem 2 of spinach leaves chloroplast assessed as inhibition of electron transport from diphenylcarbazide to 2,6-dichlorophenol indophenol at 300 uM relative to control. In short, it runs like this:
as §4

Assay [25] concerns Spinacia oleracea. The experiment in a line: Effect on uncoupled photosystem 2 of spinach leaves chloroplast assessed as inhibition of electron transport from water to 2,6-dichlorophenol indophenol at 150 uM relative to control. In short, it runs like this:
as §2

`O=C(O)COc1ccc(Cl)cc1Cl` [2,4-DICHLOROPHENOXYACETIC ACID]: the IC50 in assay [1] is greater than 230 µM; in assay [2], 880 µM; in assay [3], greater than 230 µM.
`COC(=O)c1c(C)cc(O)c(C)c1O` [ATRARIC ACID]: the IC50 in [4] was found to be 320 µM; in assay [1], 1100 µM; in assay [2], 760 µM; in assay [3], 610 µM.
Consider `CN(C)C(=O)Nc1ccc(Cl)c(Cl)c1` [DCMU], for which, in [5], the IC50 came to 0.14 µM.
Regarding `Cc1cc(OC(=O)c2c(C)cc(OC(=O)c3c(C)cc(O)cc3O)cc2O)cc(O)c1C(=O)O` [GYROPHORIC ACID], the Activity in assay [6] was 49.7; in assay [9], 72.1; in assay [10], 16.8; in assay [11], 4.1; in [13], 93.4; in assay [14], 79.9. In addition, the Activity came to 62.5 in assay [15]; 41 in assay [16]; 84.3 in assay [19]; 58.5 in assay [20]; 40.3 in assay [21]; 33.8 in [22]. Further, the Activity in assay [23] worked out at 29.9; in assay [24], 17.9; in assay [25] it was 31.3. Besides, the IC50 in assay [5] is 87.1 µM; in assay [7], 59.7 µM; in assay [4], 2000 µM; in assay [1] it was 2000 µM; in assay [2], 2000 µM; in assay [3], 2000 µM. The outcome in assay [8], in [12], in assay [17] and in assay [18] was Active.
With `Cc1cc(O)cc(OC(=O)c2c(C)cc(O)cc2O)c1` [LECANORIN], the Activity turned out to be 37.5 in assay [6]; 64.3 in assay [9]; 59.1 in [13]; 25 in [14]; 8.4 in assay [15]; 93.6 in assay [19]. In addition, the Activity stood at 86.9 in assay [20]; 88.9 in [21]; 96 in [22]; 112 in assay [23]; 135 in assay [24]; 15.7 in assay [25]. The IC50 in assay [5] was found to be 136 µM; in assay [7] it was 140 µM; in assay [4] it was 580 µM; in assay [1], 710 µM; in assay [2], 760 µM; in assay [3], 180 µM. Further, the result in assay [8], in assay [10], in assay [11], in assay [12], in assay [16] and in [17] was Active. Also, the outcome in assay [18] was Active.
On to `COc1cc(C)c2c(=O)c3c(O)cc(OC)cc3oc2c1` [LICHEXANTHONE], for which the IC50 in assay [4], in assay [1], in assay [2] and in [3] was greater than 2000 µM throughout.
For the molecule `COC(=O)c1c(C)cc(O)c(C=O)c1O` [METHYL HAEMATOMMATE], the IC50 in assay [3] was determined as 29 µM.
`COC(=O)c1c(C)cc(O)cc1O` [METHYL ORSELLINATE]: the IC50 came to 290 µM in [4], 680 µM in assay [1], 360 µM in [2] and 310 µM in [3].
Regarding `Cc1cc(O)cc(O)c1` [ORCINOL], the IC50 in [4] is 1000 µM; in [1], greater than 8100 µM; in [2] it was 1700 µM; in assay [3], 1100 µM.
